Activity calls are given as the source filed them. The calls are words filed in the database; no cut-off is given here.

The nature of series [1]: Selectivity index, ratio of IC50 for mouse NIH/3T3 cells to IC50 for rat C6 cells. Format: toxicity. To be noted: NIH/3T3 cells versus C6 cells, read-out: Ratio IC50. Summed up: (§1)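 Selectivity index = IC50 for NIH/3T3 normal fibroblasts / IC50 for the cancer line (A549 or C6). […] An IC50 above 403.00 was taken as 403.00.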
Series [2] has as its system A549. Kind of series: Cytotoxicity against human A549 cells assessed as decrease in cell viability after 24 hrs by MTT assay. Format: functional, cell-based. To be noted: A549, 24 h. The essentials: (§2)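 Viability was read as cellular MTT reduction. Cisplatin and GSK690693 were run as reference controls. IC50 values were derived for each cell line.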
(In general: Tetrazolium dyes change colour on reduction, which living cells bring about.)

The nature of series [3]: Selectivity index, ratio of IC50 for mouse NIH/3T3 cells to IC50 for human A549 cells. Format: toxicity. To be noted: NIH/3T3 cells versus A549 cells, read-out: Ratio IC50. The essentials: as §1
A further series concerns NIH3T3. Put plainly: Cytotoxicity against mouse NIH/3T3 cells assessed as decrease in cell viability after 24 hrs by MTT assay. To be noted: NIH3T3, 24 h. Type of series: cell-based. The essentials:
as §2

For series [4], the system named is C6. Put plainly: Cytotoxicity against rat C6 cells assessed as decrease in cell viability after 24 hrs by MTT assay. Format: functional, cell-based. To be noted: C6, 24 h. Summed up: as §2
For series [5], the system named is A549. Put plainly: Induction of apoptotic morphological alterations in human A549 cells assessed as disruption of cellular organization at IC50 after 24 hrs by transmission electron microscopy. Type of series: functional, cell-based. The essentials: (§3)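 Cells were fixed in 2.5% glutaraldehyde in 0.1 M PBS pH 7.4 and held overnight at 4 °C, then agar-embedded and post-fixed in 2% osmium tetroxide. They were dehydrated through graded ethanol, embedded in EPON 812, ultrathin-sectioned and examined by transmission electron microscopy.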

Series [6] concerns the target RAC-alpha serine/threonine-protein kinase (Homo sapiens, UniProt P31749). Put plainly: Inhibition of Akt in human A549 cells after 24 hrs by ELISA. Format: cell-based. Summed up:
(§4)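 In-cell colorimetric ELISA: 10,000 cells/well were treated 24 h, then fixed in 4% formaldehyde for 15 min, permeabilised, quenched and blocked. Primary antibody ran overnight at 4 °C, then HRP conjugate for 30 min, then TMB; absorbance was read at 450 nm. Wells were in triplicate and blank-subtracted. Activity is relative to untreated cells; IC50 came from graphs of three concentrations.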
For orientation: In an ELISA, binding on a coated surface is turned into a signal by an enzyme label.

Series [7] deals with C6. Put plainly: Induction of apoptotic morphological alterations in rat C6 cells assessed as disruption of cellular organization at IC50 after 24 hrs by transmission electron microscopy. Type of series: functional, cell-based. The essentials:
as §3

In series [8] the test system is A549. Kind of series: Induction of mitochondrial membrane potential loss in human A549 cells assessed as intact mitochondrial membrane potential at IC50 measured after 24 hrs by JC-1 staining based flow cytometric analysis (reference value: 90.4%). Format: functional. (In general: A flow cytometer gives signals particle by particle.)
In series [9] the test system is C6. Kind of series: Induction of apoptosis in rat C6 cells assessed as early/late apoptotic cells at IC50 after 24 hrs by Annexin V-FITC/PI staining based flow cytometry (reference value: 8%). Type of series: functional.
The subject of series [10] is A549. Put plainly: Induction of apoptotic morphological alterations in human A549 cells assessed as rounding of cells at IC50 after 24 hrs by transmission electron microscopy. Format: functional, cell-based. The essentials:
as §3

Series [11] has as its system A549. Kind of series: Induction of apoptosis in human A549 cells assessed as caspase-3 negative cell level at IC50 after 24 hrs by FITC-A labeled flow cytometry (reference value: 98.1%). Type of series: functional.
The test system of series [12] is C6. Put plainly: Induction of apoptosis in rat C6 cells assessed as caspase-3 positive cell level at IC50 after 24 hrs by FITC-A labeled flow cytometry (reference value: 4.8%). Type of series: functional.
Series [13] deals with C6. Put plainly: Induction of apoptotic morphological alterations in rat C6 cells assessed as rounding of cells at IC50 after 24 hrs by transmission electron microscopy. Format: functional, cell-based. The essentials:
as §3

Series [14] relates to A549. Put plainly: Induction of apoptosis in human A549 cells assessed as caspase-3 positive cell level at IC50 after 24 hrs by FITC-A labeled flow cytometry (reference value: 2.1%). Format: functional.
Series [15] deals with C6. Kind of series: Induction of mitochondrial membrane potential loss in rat C6 cells at IC50 measured after 24 hrs by JC-1 staining based flow cytometric analysis (reference value: 19.9%). Type of series: functional.
In series [16] the test system is A549. Kind of series: Induction of apoptotic morphological alterations in human A549 cells assessed as organellar membrane damage at IC50 after 24 hrs by transmission electron microscopy. Format: functional, cell-based. Summed up: as §3
Series [17] concerns C6. Kind of series: Induction of apoptosis in rat C6 cells assessed as caspase-3 negative cell level at IC50 after 24 hrs by FITC-A labeled flow cytometry (reference value: 96.4%). Type of series: functional.
In the next series the target is Focal adhesion kinase 1 (Rattus norvegicus, UniProt O35346). Put plainly: Inhibition of FAK phasphorylation at Tyr397 residues in rat C6 cells after 24 hrs by ELISA. Type of series: cell-based. The essentials: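 Cell-based colorimetric ELISA in C6 cells treated 24 h: cells were fixed in 4% formaldehyde for 20 min, quenched, and blocked for 1 h. Anti-FAK pTyr397, anti-FAK and anti-GAPDH primaries ran overnight at 4 °C, then HRP secondaries for 1.5 h and substrate for 30 min. OD450 was read in duplicate wells; pFAK was normalised to GAPDH. IC50 came from graphs of three concentrations.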

In series [18] the target is RAC-alpha serine/threonine-protein kinase (Rattus norvegicus, UniProt P47196). Kind of series: Inhibition of Akt in rat C6 cells after 24 hrs by ELISA. Type of series: cell-based. Summed up:
as §4

In series [19] the test system is C6. Kind of series: Induction of apoptotic morphological alterations in rat C6 cells assessed as cell shrinkage at IC50 after 24 hrs by transmission electron microscopy. Type of series: functional, cell-based. The essentials:
as §3

Series [20] has as its system A549. Kind of series: Induction of apoptosis in human A549 cells assessed as early/late apoptotic cells at IC50 after 24 hrs by Annexin V-FITC/PI staining based flow cytometry (reference value: 7.1%). Format: functional.
In series [21] the test system is A549. Put plainly: Induction of apoptotic morphological alterations in human A549 cells assessed as DNA condensation at IC50 after 24 hrs by transmission electron microscopy. Format: functional, cell-based. The essentials: as §3
In series [22] the test system is A549. Put plainly: Induction of apoptotic morphological alterations in human A549 cells assessed as cell shrinkage at IC50 after 24 hrs by transmission electron microscopy. Type of series: functional, cell-based. Summed up:
as §3

Series [23] concerns A549. Kind of series: Induction of apoptosis in human A549 cells assessed as viable cells at IC50 after 24 hrs by Annexin V-FITC/PI staining based flow cytometry (reference value: 89%). Format: functional.
Series [24] has as its system A549. Put plainly: Induction of mitochondrial membrane potential loss in human A549 cells at IC50 measured after 24 hrs by JC-1 staining based flow cytometric analysis (reference value: 9.8%). Type of series: functional.
The test system of series [25] is C6. Kind of series: Induction of apoptotic morphological alterations in rat C6 cells assessed as DNA condensation at IC50 after 24 hrs by transmission electron microscopy. Type of series: functional, cell-based. The essentials: as §3
Series [26] deals with C6. Put plainly: Induction of apoptosis in rat C6 cells assessed as viable cells at IC50 after 24 hrs by Annexin V-FITC/PI staining based flow cytometry (reference value: 90%). Format: functional.
For series [27], the system named is C6. Kind of series: Induction of mitochondrial membrane potential loss in rat C6 cells assessed as intact mitochondrial membrane potential at IC50 measured after 24 hrs by JC-1 staining based flow cytometric analysis (reference value: 80%). Type of series: functional.
Series [28] has as its system C6. Kind of series: Induction of apoptotic morphological alterations in rat C6 cells assessed as organellar membrane damage at IC50 after 24 hrs by transmission electron microscopy. Format: functional, cell-based. The essentials: as §3

Sequence of RAC-alpha serine/threonine-protein kinase (Rattus norvegicus, UniProt P47196) (P47196 whole entry): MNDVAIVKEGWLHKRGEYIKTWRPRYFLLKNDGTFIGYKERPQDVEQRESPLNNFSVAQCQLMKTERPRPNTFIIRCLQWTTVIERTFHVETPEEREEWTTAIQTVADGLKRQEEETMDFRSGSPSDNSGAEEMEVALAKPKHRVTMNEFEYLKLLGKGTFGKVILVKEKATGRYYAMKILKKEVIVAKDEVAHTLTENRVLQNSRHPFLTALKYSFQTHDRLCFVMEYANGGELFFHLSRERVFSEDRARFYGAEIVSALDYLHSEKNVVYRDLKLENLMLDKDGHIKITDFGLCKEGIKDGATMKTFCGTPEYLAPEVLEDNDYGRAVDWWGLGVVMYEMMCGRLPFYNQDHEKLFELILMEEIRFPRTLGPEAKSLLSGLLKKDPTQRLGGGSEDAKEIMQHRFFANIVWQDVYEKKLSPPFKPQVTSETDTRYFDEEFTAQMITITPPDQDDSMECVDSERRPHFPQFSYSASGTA
Sequence of Focal adhesion kinase 1 (O35346 whole entry): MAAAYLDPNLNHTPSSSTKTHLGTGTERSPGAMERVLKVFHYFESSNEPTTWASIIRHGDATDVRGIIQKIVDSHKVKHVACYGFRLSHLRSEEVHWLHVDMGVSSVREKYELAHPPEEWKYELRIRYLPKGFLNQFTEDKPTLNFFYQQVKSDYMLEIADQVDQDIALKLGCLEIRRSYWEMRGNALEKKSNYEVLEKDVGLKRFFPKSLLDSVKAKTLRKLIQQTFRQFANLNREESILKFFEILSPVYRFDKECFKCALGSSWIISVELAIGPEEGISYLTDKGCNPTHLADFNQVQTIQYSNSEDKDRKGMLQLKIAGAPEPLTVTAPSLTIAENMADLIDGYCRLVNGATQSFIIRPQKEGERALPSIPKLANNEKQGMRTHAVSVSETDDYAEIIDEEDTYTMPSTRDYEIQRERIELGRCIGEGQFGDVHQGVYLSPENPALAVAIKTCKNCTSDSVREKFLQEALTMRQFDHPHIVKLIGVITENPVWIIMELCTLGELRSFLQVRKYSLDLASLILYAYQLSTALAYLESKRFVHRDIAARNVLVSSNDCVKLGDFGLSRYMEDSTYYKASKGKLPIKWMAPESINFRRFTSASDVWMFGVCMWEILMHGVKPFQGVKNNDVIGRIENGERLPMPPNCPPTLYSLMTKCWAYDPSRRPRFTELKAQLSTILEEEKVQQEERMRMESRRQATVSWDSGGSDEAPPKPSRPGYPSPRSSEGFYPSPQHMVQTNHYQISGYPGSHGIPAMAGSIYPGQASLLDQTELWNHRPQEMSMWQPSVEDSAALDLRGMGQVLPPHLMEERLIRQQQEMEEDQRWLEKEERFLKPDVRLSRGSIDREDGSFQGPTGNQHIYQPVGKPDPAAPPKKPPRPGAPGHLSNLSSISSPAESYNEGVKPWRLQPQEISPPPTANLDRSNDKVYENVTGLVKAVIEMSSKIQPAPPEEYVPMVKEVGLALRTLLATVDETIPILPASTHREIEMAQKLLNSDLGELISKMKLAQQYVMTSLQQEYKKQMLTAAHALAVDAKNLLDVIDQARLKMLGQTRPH
Sequence of RAC-alpha serine/threonine-protein kinase (Homo sapiens, UniProt P31749) (P31749 whole entry): as the sequence (P47196 whole entry) above, with N2S, E46D, S50A, R112K, T117E, A137S, T389K, N410G, D415H counted along it

With `O=C(CSc1nnc(COc2ccc3c(c2)CCCC3)o1)Nc1nc2ccc([N+](=O)[O-])cc2s1`, the selectivity ratio stood at 3.41 in [1] and 1.44 in series [3]. The figures for the IC50 with A549 [2], in the series on NIH3T3 and in the series with C6 [4] were 233 µM, 336 µM and 98.3 µM, respectively.
`O=C(CSc1nnc(COc2ccc3c(c2)CCCC3)o1)Nc1ncc([N+](=O)[O-])s1`: the result in the series on A549 [5], in the series on C6 [7], in the series with A549 [10], in the series on C6 [13], in the series with A549 [16] and in the series on C6 [19] was Active. In addition, the result with A549 [21], with A549 [22], with C6 [25] and in the series with C6 [28] was Active. For the same compound, the concentration for half-maximal inhibition (IC50) in [6] was 138 µM; in the series with A549 [2], 115 µM; against Focal adhesion kinase 1 it was 105 µM; in [18], 44.5 µM; in the series on NIH3T3, > 403 µM; with C6 [4], 66.7 µM. The Activity with A549 [8] turned out to be 2.4%; in the series on C6 [9], 12.3%; in the series on A549 [11], 95.1%; with C6 [12] it was 11.3%; with A549 [14], 5.4%; in the series with C6 [15], 98%. The Activity in the series on C6 [17] is 90.1%; in the series on A549 [20], 25.3%; in the series with A549 [23], 67.8%; in the series on A549 [24] it was 95.5%; with C6 [26] it was 80.8%; in the series with C6 [27], 0.6%. Besides, the selectivity ratio in series [1] is > 6.04; in series [3], > 3.5.
For the compound `O=C(CSc1nnc(COc2ccc3c(c2)CCCC3)o1)Nc1nc2ccc(Cl)cc2s1`, the figures for the selectivity ratio in series [1] and in series [3] were 1.04 and 0.94, respectively. Besides, the 50% inhibitory concentration (IC50) was determined as 263 µM in the series with A549 [2], 247 µM with NIH3T3 and 237 µM with C6 [4].
On to `CCn1c(-c2nonc2N)nc2c(C#CC(C)(C)O)ncc(OC[C@H]3CCCNC3)c21` [GSK-690693], for which the IC50 is 105 µM with A549 [2], 6.97 µM in series [18] and 14.5 µM with C6 [4].
Turning to `CCOc1ccc2nc(NC(=O)CSc3nnc(COc4ccc5c(c4)CCCC5)o3)sc2c1`, the selectivity ratio in series [1] is > 4.32; in [3] it was > 1.42. Also, the half-inhibitory concentration (IC50) in the series on A549 [2] is 283 µM; with NIH3T3, > 403 µM; with C6 [4], 93.3 µM.
As to `O=C(CSc1nnc(COc2ccc3c(c2)CCCC3)o1)Nc1nc2ccccc2s1`, the values for the selectivity ratio in series [1] and in series [3] were 0.63 and 0.39, respectively. Also, the concentration for half-maximal inhibition (IC50) is 247 µM in the series with A549 [2], 96.7 µM in the series with NIH3T3 and 153 µM in the series with C6 [4].
On the same counts, the results for `Cc1ccc2nc(NC(=O)CSc3nnc(COc4ccc5c(c4)CCCC5)o3)sc2c1` are > 3.72, > 1.92, 210 µM, > 403 µM and 108 µM.
Take `O=C(CSc1nnc(COc2ccc3c(c2)CCCC3)o1)Nc1nccs1`: the selectivity ratio is > 1.89 in series [1] and > 1.76 in [3]. For the same compound, the half-maximal inhibitory concentration (IC50) with A549 [2] is 228 µM; in the series with NIH3T3, > 403 µM; with C6 [4], 213 µM.
Take `O=C(CSc1nnc(COc2ccc3c(c2)CCCC3)o1)Nc1nc2ccc(F)cc2s1`: the result in the series with A549 [5], with C6 [7], in the series with A549 [10], in the series on C6 [13], with A549 [16] and with C6 [19] was Active. Moreover, the result in the series on A549 [21], with A549 [22], in the series with C6 [25] and in the series with C6 [28] was Active. Also, the IC50 was 98.3 µM in [6]; 91.7 µM in the series on A549 [2]; 118 µM on Focal adhesion kinase 1; 165 µM in [18]; 292 µM in the series with NIH3T3; 89.3 µM with C6 [4]. The Activity turned out to be 78.2% in the series on A549 [8]; 11.9% in the series on C6 [9]; 93.5% in the series on A549 [11]; 11.7% in the series on C6 [12]; 7.1% with A549 [14]; 60.1% in the series with C6 [15]. The Activity worked out at 90.8% in the series on C6 [17]; 17% in the series with A549 [20]; 79.1% in the series with A549 [23]; 21% in the series with A549 [24]; 84.9% in the series on C6 [26]; 32.6% in the series on C6 [27]. Further, the figures for the selectivity ratio in series [1] and in series [3] were 3.27 and 3.18, respectively.

The term IC50 denotes the midpoint of a concentration-inhibition curve.

Source of the values: ChEMBL document CHEMBL4152328, “Design, synthesis, in vitro and in silico evaluation of a new series of oxadiazole-based anticancer agents as potential Akt and FAK inhibitors” (Eur J Med Chem, 2018).
